Tests used:
[1] = test system: Hepatitis C virus; test: Inhibition of HCV 1b BK NS5B delta21 RNA polymerase expressed in Escherichia coli; set-up: species or system Hepatitis C virus subtype 1b
[2] = Cytotoxicity against Huh7 cells by MTS assay; type: cell-based; conditions: Homo sapiens, Huh-7
[3] = test system: Hepatitis C virus; test: Antiviral activity in Huh7 cells containing HCV 1b BB7 replicon; type: functional, organism-based, Hepacivirus hominis; conditions: genotype 1b, Huh-7
Summary of the method: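 Huh7 cells carrying the genotype 1b BB7 replicon were exposed to increasing compound concentrations for 3 days in DMEM with 2% FCS and no G418. HCV, ribosomal and GAPDH mRNA levels were measured by quantitative TaqMan RT-PCR. Values are averages of at least three determinations.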

[4] = Inhibition of human DNA polymerase alpha
Summary of the method: (§1)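 The enzyme was incubated with compound in buffer containing four dNTPs spiked with [α-33P]TTP, with dNTPs and templates at their respective Km levels. Templates were poly(dA)-oligo(dT)12 for HIV RT, activated calf thymus DNA for CT pol α and human pol α/β, and singly primed M13 DNA for human pol γ. Reactions ran 1-2 h at 37 °C, and filtered product was counted. Values are averages of at least three determinations.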

[5] = Inhibition of human DNA polymerase gamma; summary of the method: as §1
[6] = Inhibition of calf thymus DNA polymerase alpha; set-up: species or system Bos taurus; summary of the method: as §1
[7] = Inhibition of RNA polymerase 2; set-up: species or system Homo sapiens
[8] = Inhibition of HIV reverse transcriptase; set-up: species or system Human immunodeficiency virus; summary of the method: as §1
[9] = Inhibition of human DNA polymerase beta; summary of the method: as §1

| SMILES | IC50 [1] | IC50 [3] | IC50 [2] | other results |
| --- | --- | --- | --- | --- |
| CCC(=O)c1cc(Cl)ccc1NCC(=O)Nc1ccccc1C(=O)O | 3.36 µM |  |  |  |
| O=C(CNc1cccc(Br)c1)Nc1ccccc1C(=O)O | 0.87 µM |  |  |  |
| C[C@@H](Oc1ccc(Cl)cc1)C(=O)Nc1ccccc1C(=O)O | 50 µM |  |  |  |
| CN(CC(=O)Nc1ccccc1C(=O)O)c1ccc(Cl)c(Cl)c1 | 0.17 µM | 14 µM | 47 µM |  |
| O=C(CNc1ccc(F)c(Cl)c1)Nc1ccccc1C(=O)O | 0.21 µM | 40 µM | 155 µM |  |
| N#Cc1ccc(OCC(=O)Nc2ccccc2C(=O)O)cc1 | 5.1 µM |  |  |  |
| O=C(COc1ccc(F)cc1)Nc1ccccc1C(=O)O | 5.2 µM |  |  |  |
| O=C(COc1cccc(Br)c1)Nc1ccccc1C(=O)O | 1.14 µM |  |  |  |
| O=C(COc1ccc(Br)cc1)Nc1ccccc1C(=O)O | 3.23 µM |  |  |  |
| COC(=O)c1ccccc1NC(=O)COc1ccc(Cl)cc1 | > 31 µM |  |  |  |
| O=C(COc1ccc(Cl)cc1)Nc1ccc(C(=O)O)cc1 | > 28 µM |  |  |  |
| O=C(CNc1ccc(Cl)c(Cl)c1)Nc1ccccc1C(=O)O | 0.2 µM | 13 µM | 47 µM |  |
| O=C(COc1ccccc1)Nc1ccccc1C(=O)O | > 37 µM |  |  |  |
| COc1ccc(OCC(=O)Nc2ccccc2C(=O)O)cc1 | 35 µM |  |  |  |
| O=C(COc1ccc(Cl)cc1)Nc1cccc(C(=O)O)c1 | > 33 µM |  |  |  |
| O=C(CSc1ccc(Cl)cc1)Nc1ccccc1C(=O)O | 4.4 µM |  |  |  |
| C[C@H](Oc1ccc(Cl)cc1)C(=O)Nc1ccccc1C(=O)O | 0.76 µM |  |  |  |
| CC(=O)c1cc(Br)ccc1NCC(=O)Nc1ccccc1C(=O)O | 0.11 µM | 43 µM | > 128 µM |  |
| CC(C)(Oc1ccc(Cl)cc1)C(=O)Nc1ccccc1C(=O)O | > 30 µM |  |  |  |

Further lines, with some results ahead:

| IC50 [1] | IC50 [3] | SMILES | IC50 [2] | other results |
| --- | --- | --- | --- | --- |
| 0.23 µM | > 11 µM | CC(=O)c1cc(F)c(Cl)cc1OCC(=O)Nc1ccccc1C(=O)O | > 115 µM |  |
| 1.05 µM | 30 µM | CC(=O)c1cc(C)c(Cl)cc1NCC(=O)Nc1ccccc1C(=O)O | > 139 µM |  |
| 0.23 µM | 12 µM | CC(=O)c1cc(Cl)ccc1NCC(=O)Nc1ccccc1C(=O)O | > 144 µM |  |
| 1.5 µM | > 11 µM | CC(=O)c1cc(F)ccc1OCC(=O)Nc1ccccc1C(=O)O | > 115 µM |  |
| 0.57 µM | > 11 µM | COc1cc(Cl)ccc1OCC(=O)Nc1ccccc1C(=O)O | > 115 µM |  |
| 7.47 µM |  | CC(=O)c1cc(F)c(C)cc1NCC(=O)Nc1ccccc1C(=O)O |  |  |
| 0.45 µM | > 11 µM | O=C(COc1ccc(Cl)cc1Cl)Nc1ccccc1C(=O)O | > 115 µM |  |
| 0.022 µM | 30 µM | CC(=O)c1cc(Br)c(Cl)cc1NCC(=O)Nc1ccccc1C(=O)O | > 117 µM |  |
| 0.03 µM | 10 µM | CC(=O)c1cc(Cl)c(Cl)cc1NCC(=O)Nc1ccccc1C(=O)O | 123 µM |  |
| 0.86 µM | > 11 µM | CC(=O)c1ccc(Cl)cc1OCC(=O)Nc1ccccc1C(=O)O | > 115 µM |  |
| 0.14 µM | > 11 µM | CC(=O)c1cc(Cl)c(C)cc1OCC(=O)Nc1ccccc1C(=O)O | > 115 µM |  |
| 0.11 µM | > 11 µM | CC(=O)c1cc(Cl)c(F)cc1OCC(=O)Nc1ccccc1C(=O)O | > 115 µM |  |
| 1.27 µM | > 11 µM | O=C(COc1cc(F)c(F)cc1F)Nc1ccccc1C(=O)O | > 115 µM |  |
| 0.032 µM | 5 µM | CCc1cc(NCC(=O)Nc2ccccc2C(=O)O)c(C(C)=O)cc1Cl | 44 µM |  |
| 0.11 µM | > 11 µM | Cc1cc(OCC(=O)Nc2ccccc2C(=O)O)c(Br)cc1Cl | > 115 µM |  |
| 0.21 µM | 32 µM | CC(=O)c1cc(C)c(C)cc1NCC(=O)Nc1ccccc1C(=O)O | > 147 µM |  |
| 2.8 µM | > 11 µM | CC(=O)c1cc(C)ccc1OCC(=O)Nc1ccccc1C(=O)O | > 115 µM |  |
| 0.03 µM | > 11 µM | O=C(COc1cc(Cl)c(Cl)cc1Cl)Nc1ccccc1C(=O)O | > 115 µM |  |
| 0.57 µM | > 11 µM | Cc1cc(Cl)ccc1OCC(=O)Nc1ccccc1C(=O)O | > 115 µM |  |
|  | 2 µM | CC(=O)c1cc(F)c(Cl)cc1NCC(=O)Nc1ccccc1C(=O)O | > 137 µM | IC50 [4]: > 137 µM; IC50 [5]: > 27 µM; IC50 [6]: > 137 µM; IC50 [7]: > 137 µM; IC50 [8]: > 137 µM; IC50 [9]: > 137 µM |
| 0.53 µM | > 11 µM | CC(=O)c1cc(Cl)ccc1OCC(=O)Nc1ccccc1C(=O)O | > 115 µM |  |
| 0.01 µM | 2 µM | CC(=O)c1cc(F)c(Br)cc1NCC(=O)Nc1ccccc1C(=O)O | > 122 µM | IC50 [4]: > 122 µM; IC50 [5]: > 24 µM; IC50 [6]: > 122 µM; IC50 [7]: > 122 µM; IC50 [8]: > 122 µM; IC50 [9]: > 122 µM |
| 0.08 µM | 3.1 µM | CC(=O)c1cc(Cl)c(C)cc1NCC(=O)Nc1ccccc1C(=O)O | > 139 µM |  |
| 0.18 µM | 17 µM | CC(=O)c1cc(Cl)c(F)cc1NCC(=O)Nc1ccccc1C(=O)O | > 137 µM |  |

From ChEMBL document CHEMBL1147133, “Identification of anthranilic acid derivatives as a novel class of allosteric inhibitors of hepatitis C NS5B polymerase” (J Med Chem, 2007)
